What was measured:
[1] = target: T1, Polyunsaturated fatty acid 5-lipoxygenase (Rattus norvegicus, UniProt P12527); assay: In vitro inhibition of rat 5-Lipoxygenase
T1 sequence (P12527 whole entry): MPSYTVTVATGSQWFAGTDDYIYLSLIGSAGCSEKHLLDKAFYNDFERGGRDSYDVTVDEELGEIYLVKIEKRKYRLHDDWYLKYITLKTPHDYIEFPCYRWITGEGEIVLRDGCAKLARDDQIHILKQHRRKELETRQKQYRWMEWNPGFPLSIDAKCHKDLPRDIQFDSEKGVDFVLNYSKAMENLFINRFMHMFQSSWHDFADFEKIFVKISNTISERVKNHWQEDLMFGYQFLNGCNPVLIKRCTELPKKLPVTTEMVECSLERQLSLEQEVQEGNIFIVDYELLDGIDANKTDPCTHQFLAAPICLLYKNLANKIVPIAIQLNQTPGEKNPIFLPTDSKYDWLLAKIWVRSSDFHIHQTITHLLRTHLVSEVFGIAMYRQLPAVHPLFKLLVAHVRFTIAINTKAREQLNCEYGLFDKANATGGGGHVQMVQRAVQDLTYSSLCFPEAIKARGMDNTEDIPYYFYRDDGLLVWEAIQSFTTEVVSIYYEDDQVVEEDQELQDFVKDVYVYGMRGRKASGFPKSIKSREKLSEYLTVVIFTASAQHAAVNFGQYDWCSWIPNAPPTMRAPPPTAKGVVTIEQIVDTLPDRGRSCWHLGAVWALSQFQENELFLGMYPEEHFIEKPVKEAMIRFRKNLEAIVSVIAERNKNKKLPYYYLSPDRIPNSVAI
Outline: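 Broken-cell assay: homogenized rat basophilic RBL-1 cells preincubated 5 min at 37 °C with compound or vehicle, then given [14C]arachidonic acid. A chloroform extract was run on TLC, and LTB4 and 5-HETE were quantified by radiochromatographic scanning.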

[2] = Partition coefficient (logP); type: physicochemical; conditions: octanol/water
[3] = tested on: Cavia porcellus; assay: Compound was evaluated for the inhibition of leukotriene-mediated bronchoconstriction in guinea pig (in vivo); type: functional; conditions: Lung
Outline: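 Guinea pigs were immunized with ovalbumin 1 mg plus alum 3 mg and used two weeks later, anesthetized and mechanically ventilated with tracheal pressure monitored. Pretreatment iv: naproxen 10 mg/kg, pyrilamine 3 mg/kg, propranolol 0.1 mg/kg. Compound or vehicle was given orally 1 h before iv ovalbumin challenge (0.3 mg/kg). Percent inhibition was taken from the maximum tracheal pressure rise within 20 min. ED50 with 95% confidence limits came from linear dose-response portions, n≥8 per dose.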

[4] = target: T2, Polyunsaturated fatty acid 5-lipoxygenase (Rattus norvegicus) (UniProt P12527); assay: Compound was evaluated for the inhibition of 5-Lipoxygenase (5-LO) ex vivo; type: functional
T2 sequence (whole entry): T1 sequence (P12527 whole entry)
Outline: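 Rats received 0.25% (w/v) carrageenan to induce pleural inflammation. After 3 h, compound or vehicle was given orally, and rats were killed 1 h later. Pleural exudate cells (>95% neutrophils) were stimulated with A23187 for 15 min and stopped with acetonitrile/methanol. After 30 min extraction at room temperature, samples were centrifuged and LTB₄ measured by reverse-phase HPLC. ED₅₀ with 95% confidence limits came from linear dose-response portions, ≥5 animals per dose.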

[5] = target: T2, Polyunsaturated fatty acid 5-lipoxygenase (Rattus norvegicus); conditions: at 1 µM
[6] = target: T2, Polyunsaturated fatty acid 5-lipoxygenase (Rattus norvegicus); assay: Compound was evaluated for the inhibition of 5-Lipoxygenase (5-LO) in vitro at 1 uM

| IC50 [1] | logP [2] | Compound | further results |
| --- | --- | --- | --- |
| 0.48 µM | 0.53 | COCCC1CN(c2ccccc2)NC1=O (stereo in doubt; 1f) [listing 1 of 2 here] | ED50 [3]: 62 mg/kg |
| 0.06 µM | 2.5 | CCSC1CN(c2ccccc2)NC1=O (stereo unspecified) | ED50 [4]: 95 mg/kg; ED50 [3]: 92 mg/kg |
| 0.67 µM | 1.41 | COCC1(C)CN(c2ccccc2)NC1=O (stereo unspecified) | – |
| 1.46 µM | 0.45 | COCCC1CN(c2ccc(OC)cc2)NC1=O (stereo unspecified) | – |
| 0.53 µM | 1.45 | O=C1CCCN(c2ccccc2)N1 | – |
| > 1 µM | – | COCc1cn(-c2ccccc2)[nH]c1=O | – |
| 0.19 µM | 1.96 | COCCC1CN(c2ccc(Cl)c(Cl)c2)NC1=O (stereo unspecified) | – |
| 0.25 µM | 1.24 | COCCC1CN(c2ccc(Cl)cc2)NC1=O (stereo unspecified) | – |
| > 1 µM | – | COCCc1cn(-c2ccccc2)[nH]c1=O | inhibition [5]: 35% |
| 0.22 µM | 1.41 | COCCC1CN(c2cccc(C(F)(F)F)c2)NC1=O (stereo unspecified) | – |
| 0.26 µM | 1.95 | CCCOCC1CN(c2ccccc2)NC1=O (stereo unspecified) | – |
| 0.5 µM | 2.22 | COCCC1CN(c2ccc(OCc3ccccc3)cc2)NC1=O (stereo unspecified) | – |
| > 1 µM | – | CN(C)CCC1CN(c2ccccc2)NC1=O (stereo unspecified) | inhibition [6]: < 20% |
| 0.44 µM | 1.09 | COCCC1CCN(c2ccccc2)NC1=O (stereo unspecified) | – |
| 0.14 µM | 2.48 | O=C1NN(c2ccccc2)CC1Cc1cccs1 (stereo unspecified) | – |
| 0.35 µM | – | COCCC1CN(c2ccccc2)NC1=O (single isomer, unassigned; (+)) | – |
| < 1 µM | – | O=C1NN(c2ccccc2)CC1C(O)(c1ccccc1)c1ccccc1 (stereo unspecified) | – |
| 0.59 µM | 0.891 | COCC1CN(c2ccccc2)NC1=O (stereo unspecified) | ED50 [4]: 29 mg/kg; ED50 [3]: 25 mg/kg |

| IC50 [1] | logP [2] | Compound | further results |
| --- | --- | --- | --- |
| 0.32 µM | 1.97 | CSC1CN(c2ccccc2)NC1=O (stereo unspecified) | – |
| 0.52 µM | 0.955 | COCCOCC1CN(c2ccccc2)NC1=O (stereo unspecified) | – |
| – | – | NC1=NN(c2cccc(C(F)(F)F)c2)CC1 [BW-755C] | ED50 [4]: > 300 mg/kg; ED50 [3]: 300 mg/kg |
| – | – | CC(=O)NN(C)c1ccccc1 | inhibition [6]: < 20% |
| 0.18 µM | 3.63 | O=C1NN(c2ccccc2)CC1SCc1ccccc1 (stereo unspecified) | – |
| > 1 µM | – | COCC1CN(c2ccccc2)N(C)C1=O (stereo unspecified) | inhibition [5]: < 20% |
| – | 0.893 | O=C1CCN(c2ccccc2)N1 [PHENIDONE] | ED50 [4]: 16 mg/kg; ED50 [3]: 69 mg/kg |
| 10.3 µM | – | COCCC1CN(c2ccccc2)NC1=O (stereo in doubt; 1f (-)) | – |
| > 1 µM | – | CC(C)(O)C1CN(c2ccccc2)NC1=O (stereo unspecified) | inhibition [5]: 35% |
| 5.13 µM | -0.14 | COCCC1CN(c2ccc(O)cc2)NC1=O (stereo unspecified) | – |
| – | – | COCCC1CN(c2ccccc2)NC1=O (stereo in doubt; 1f) [listing 2 of 2 here] | ED50 [4]: 43 mg/kg |
| > 1 µM | – | COCCC1C(=O)NN(c2ccccc2)C1(C)C (stereo unspecified) | inhibition [5]: < 20% |
| > 1 µM | – | O=C1NN(c2ccccc2)CC1CCO (stereo unspecified) | inhibition [5]: 35% |
| 0.5 µM | 1.05 | COCCC1C(=O)NN(c2ccccc2)C1C (stereo unspecified) | – |
| 0.12 µM | 2.16 | O=C1NN(c2ccccc2)CC1Sc1ccccn1 (stereo unspecified) | – |
| 0.28 µM | 1.42 | CCOCC1CN(c2ccccc2)NC1=O (stereo unspecified) | – |
| – | 1.03 | COCCC1CN(c2ccc(C)cc2)NC1=O (stereo unspecified) | – |
| 0.15 µM | 1.06 | CCOCCC1CN(c2ccccc2)NC1=O (stereo unspecified) | – |

Source: ChEMBL document CHEMBL1125687, “5-Lipoxygenase inhibitors: the synthesis and structure-activity relationships of a series of 1-phenyl-3-pyrazolidinones” (J Med Chem, 1991)
